Calls of active or inactive are those of the source. No cut-off for these calls is given here.
test system: A2780; assay: Cytotoxicity against human A2780 cells assessed as inhibition of cell proliferation incubated for 72 hrs by MTT assay; format: functional, cell-based; conditions: A2780, 72 h, read-out: IC50
Procedure, shortened: (§1)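 Cells were seeded (10000/well for A2780, 5000/well for MES-SA/Dx5 and KB-3-1/V1) and left to attach 12 h, then exposed to compound for 72 h. Medium was removed, and MTT (0.83 mg/mL) was added for 1 h at 37 °C. Cells were lysed in DMSO and absorbance read at 540 nm. Signal was corrected for unstained lysate background, normalized to untreated cells, and IC50 taken from a sigmoidal dose-response fit.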

| SMILES | IC50 |
| --- | --- |
| COc1ccc(NC(=S)N/N=C2\C(=O)Nc3ccc(OC(F)(F)F)cc32)cc1 | 3390 nM |
| COc1cc(N/N=C(\C)c2ccccn2)ncn1 | 140 nM |
| C/C(=N\NC(=S)Nc1ccc(C)cc1)c1ccccn1 | 17 nM |
| COc1ccc(NC(=S)N/N=C(\C)c2ccccn2)cc1 | 46 nM |

same assay, conditions: A2780, 72 h, read-out: pIC50 (converted)

| SMILES | IC50 |
| --- | --- |
| COc1ccc(NC(=S)N/N=C2\C(=O)Nc3ccc(OC(F)(F)F)cc32)cc1 | 3240 nM |
| COc1cc(N/N=C(\C)c2ccccn2)ncn1 | 132 nM |
| C/C(=N\NC(=S)Nc1ccc(C)cc1)c1ccccn1 | 16.2 nM |
| COc1ccc(NC(=S)N/N=C(\C)c2ccccn2)cc1 | 45.7 nM |

test system: not listed separately; assay: Selectivity ratio of IC50 for human MES-SA cells to IC50 for human MES-SA/DX5 cells incubated for 72 hrs by MTT assay; format: functional; conditions: not given
Procedure, shortened: (§2)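 The selectivity ratio is the IC50 in P-gp-negative parental cells divided by the IC50 in the P-gp-positive resistant partner.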

| SMILES | Ratio IC50 |
| --- | --- |
| COc1ccc(NC(=S)N/N=C2\C(=O)Nc3ccc(OC(F)(F)F)cc32)cc1 | 2.31 |
| COc1cc(N/N=C(\C)c2ccccn2)ncn1 | 2.62 |
| C/C(=N\NC(=S)Nc1ccc(C)cc1)c1ccccn1 | 6.25 |
| COc1ccc(NC(=S)N/N=C(\C)c2ccccn2)cc1 | 22.59 |

test system: KB-V1; assay: Cytotoxicity against human KB-V1 cells assessed as inhibition of cell proliferation incubated for 72 hrs in presence of efflux pump inhibitor, Tariquidar by MTT assay; format: functional, cell-based; conditions: not given

| SMILES | Activity |
| --- | --- |
| C/C(=N\NC(=S)Nc1ccc(C)cc1)c1ccccn1 | Active |

test system: MES-SA/Dx5; assay: Cytotoxicity against human MES-SA/DX5 cells transfected with mCherry fluorescent protein incubated for 72 hrs in presence of efflux pump inhibitor, Tariquidar by fluorescence assay; format: functional, cell-based; conditions: not given
Procedure, shortened: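 The mCherry-expressing cells (lentiviral) were seeded at 5000 or 2500 per well, attached for 24 h, and exposed 72 h to compounds with Tariquidar coadministered. Live-cell signal was fluorescence at 585 nm excitation and 610 nm emission.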

| SMILES | Activity |
| --- | --- |
| COc1ccc(NC(=S)N/N=C2\C(=O)Nc3ccc(OC(F)(F)F)cc32)cc1 | inactive |
| COc1ccc(NC(=S)N/N=C(\C)c2ccccn2)cc1 | Active |

test system: MES-SA/Dx5; assay: Cytotoxicity against human MES-SA/DX5 cells assessed as inhibition of cell proliferation incubated for 72 hrs by MTT assay; format: functional, cell-based; conditions: MES-SA/Dx5, 72 h, read-out: IC50; procedure, shortened: as §1

| SMILES | IC50 |
| --- | --- |
| COc1ccc(NC(=S)N/N=C2\C(=O)Nc3ccc(OC(F)(F)F)cc32)cc1 | 2780 nM |
| COc1cc(N/N=C(\C)c2ccccn2)ncn1 | 95 nM |
| C/C(=N\NC(=S)Nc1ccc(C)cc1)c1ccccn1 | 1.8 nM |
| COc1ccc(NC(=S)N/N=C(\C)c2ccccn2)cc1 | 14.2 nM |

same assay, conditions: MES-SA/Dx5, 72 h, read-out: pIC50 (converted)

| SMILES | IC50 |
| --- | --- |
| COc1ccc(NC(=S)N/N=C2\C(=O)Nc3ccc(OC(F)(F)F)cc32)cc1 | 2570 nM |
| C/C(=N\NC(=S)Nc1ccc(C)cc1)c1ccccn1 | 1.7 nM |
| COc1ccc(NC(=S)N/N=C(\C)c2ccccn2)cc1 | 14.1 nM |

test system: MES-SA; assay: Cytotoxicity against human MES-SA cells transfected with mCherry fluorescent protein assessed as inhibition of cell proliferation incubated for 72 hrs by fluorescent assay; format: functional, cell-based; conditions: Homo sapiens, MES-SA, 72 h; read-out: IC50
Procedure, shortened: (§3)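 MES-SA and MES-SA/Dx5 cells were made to stably express mCherry by lentiviral transduction. Cells were seeded at 5000 (96-well) or 2500 (384-well) per well, allowed to attach 24 h, then treated with compound dilutions for 72 h. Viability was read as fluorescence, excitation 585 nm, emission 610 nm.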

| SMILES | IC50 |
| --- | --- |
| COc1ccc(NC(=S)N/N=C2\C(=O)Nc3ccc(OC(F)(F)F)cc32)cc1 | 8140 nM |
| COc1cc(N/N=C(\C)c2ccccn2)ncn1 | 260 nM |
| C/C(=N\NC(=S)Nc1ccc(C)cc1)c1ccccn1 | 65 nM |
| COc1ccc(NC(=S)N/N=C(\C)c2ccccn2)cc1 | 250 nM |

same assay, conditions: Homo sapiens, MES-SA, 72 h; read-out: pIC50 (converted)

| SMILES | IC50 |
| --- | --- |
| COc1cc(N/N=C(\C)c2ccccn2)ncn1 | 339 nM |
| C/C(=N\NC(=S)Nc1ccc(C)cc1)c1ccccn1 | 41.7 nM |
| COc1ccc(NC(=S)N/N=C(\C)c2ccccn2)cc1 | 229 nM |

test system: HFF; assay: Cytotoxicity against human HFF cells by MTT assay; conditions: not given

| SMILES | Activity |
| --- | --- |
| COc1cc(N/N=C(\C)c2ccccn2)ncn1 | Non-Toxic |
| C/C(=N\NC(=S)Nc1ccc(C)cc1)c1ccccn1 | Non-Toxic |

test system: KB 3-1; assay: Cytotoxicity against human KB-3-1 cells assessed as inhibition of cell proliferation incubated for 72 hrs by MTT assay; format: functional, cell-based; conditions: KB 3-1, 72 h, read-out: IC50; procedure, shortened: as §1

| SMILES | IC50 |
| --- | --- |
| COc1ccc(NC(=S)N/N=C2\C(=O)Nc3ccc(OC(F)(F)F)cc32)cc1 | 6560 nM |
| COc1cc(N/N=C(\C)c2ccccn2)ncn1 | 360 nM |
| C/C(=N\NC(=S)Nc1ccc(C)cc1)c1ccccn1 | 40.4 nM |
| COc1ccc(NC(=S)N/N=C(\C)c2ccccn2)cc1 | 950 nM |

same assay, conditions: KB 3-1, 72 h, read-out: pIC50 (converted)

| SMILES | IC50 |
| --- | --- |
| COc1ccc(NC(=S)N/N=C2\C(=O)Nc3ccc(OC(F)(F)F)cc32)cc1 | 6170 nM |
| COc1cc(N/N=C(\C)c2ccccn2)ncn1 | 355 nM |
| C/C(=N\NC(=S)Nc1ccc(C)cc1)c1ccccn1 | 37.2 nM |
| COc1ccc(NC(=S)N/N=C(\C)c2ccccn2)cc1 | 692 nM |

test system: A2780 ADR; assay: Cytotoxicity against human A2780adr cells assessed as inhibition of cell proliferation incubated for 72 hrs in presence of efflux pump inhibitor, Tariquidar by MTT assay; format: functional, cell-based; conditions: not given

| SMILES | Activity |
| --- | --- |
| COc1cc(N/N=C(\C)c2ccccn2)ncn1 | Active |

test system: MES-SA/Dx5; assay: Cytotoxicity against human MES-SA/DX5 cells incubated for 72 hrs in presence of efflux pump inhibitor, Tariquidar by MTT assay; format: functional, cell-based; conditions: not given
Procedure, shortened: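 Run as the 72 h MTT viability readout (12 h attachment, MTT 0.83 mg/mL for 1 h, DMSO lysis, A540), with the P-gp inhibitor Tariquidar at 1 µM co-present. IC50 came from sigmoidal fits of 2 to 4 independent experiments.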

| SMILES | Activity |
| --- | --- |
| COc1ccc(NC(=S)N/N=C2\C(=O)Nc3ccc(OC(F)(F)F)cc32)cc1 | inactive |
| COc1cc(N/N=C(\C)c2ccccn2)ncn1 | Active |
| C/C(=N\NC(=S)Nc1ccc(C)cc1)c1ccccn1 | Active |
| COc1ccc(NC(=S)N/N=C(\C)c2ccccn2)cc1 | Active |

test system: not listed separately; assay: Selectivity ratio of IC50 for human A2780 cells to IC50 for human A2780adr cells incubated for 72 hrs by MTT assay; format: functional; conditions: not given; procedure, shortened: as §2

| SMILES | Ratio IC50 |
| --- | --- |
| COc1cc(N/N=C(\C)c2ccccn2)ncn1 | 4.33 |

test system: KB-V1; assay: Cytotoxicity against human KB-V1 cells assessed as inhibition of cell proliferation incubated for 72 hrs by MTT assay; format: functional, cell-based; conditions: KB-V1, 72 h, read-out: IC50; procedure, shortened: as §1

| SMILES | IC50 |
| --- | --- |
| COc1ccc(NC(=S)N/N=C2\C(=O)Nc3ccc(OC(F)(F)F)cc32)cc1 | 3920 nM |
| COc1cc(N/N=C(\C)c2ccccn2)ncn1 | 490 nM |
| C/C(=N\NC(=S)Nc1ccc(C)cc1)c1ccccn1 | 36 nM |
| COc1ccc(NC(=S)N/N=C(\C)c2ccccn2)cc1 | 1750 nM |

same assay, conditions: KB-V1, 72 h, read-out: pIC50 (converted)

| SMILES | IC50 |
| --- | --- |
| COc1ccc(NC(=S)N/N=C2\C(=O)Nc3ccc(OC(F)(F)F)cc32)cc1 | 3890 nM |
| COc1cc(N/N=C(\C)c2ccccn2)ncn1 | 490 nM |
| C/C(=N\NC(=S)Nc1ccc(C)cc1)c1ccccn1 | 33.1 nM |
| COc1ccc(NC(=S)N/N=C(\C)c2ccccn2)cc1 | 1050 nM |

test system: MES-SA; assay: Cytotoxicity against human MES-SA cells assessed as inhibition of cell proliferation incubated for 72 hrs by MTT assay; format: functional, cell-based; conditions: read-out: IC50; procedure, shortened: as §1

| SMILES | IC50 |
| --- | --- |
| COc1ccc(NC(=S)N/N=C2\C(=O)Nc3ccc(OC(F)(F)F)cc32)cc1 | 6140 nM |
| COc1cc(N/N=C(\C)c2ccccn2)ncn1 | 260 nM |
| C/C(=N\NC(=S)Nc1ccc(C)cc1)c1ccccn1 | 16 nM |
| COc1ccc(NC(=S)N/N=C(\C)c2ccccn2)cc1 | 340 nM |

same assay, conditions: read-out: pIC50 (converted)

| SMILES | IC50 |
| --- | --- |
| COc1ccc(NC(=S)N/N=C2\C(=O)Nc3ccc(OC(F)(F)F)cc32)cc1 | 5750 nM |
| C/C(=N\NC(=S)Nc1ccc(C)cc1)c1ccccn1 | 17 nM |
| COc1ccc(NC(=S)N/N=C(\C)c2ccccn2)cc1 | 339 nM |

test system: not listed separately; assay: Selectivity ratio of IC50 for human KB-3-1 cells to IC50 for human KB-V1 cells incubated for 72 hrs by MTT assay; format: functional; conditions: not given; procedure, shortened: as §2

| SMILES | Ratio IC50 |
| --- | --- |
| C/C(=N\NC(=S)Nc1ccc(C)cc1)c1ccccn1 | 1.15 |

test system: not listed separately; assay: Selectivity ratio of IC50 for human MES-SA cells transfected with mCherry to IC50 for human MES-SA/DX5 cells transfected with mCherry incubated for 72 hrs by fluorescent assay; format: functional; conditions: not given

| SMILES | Ratio IC50 |
| --- | --- |
| COc1ccc(NC(=S)N/N=C2\C(=O)Nc3ccc(OC(F)(F)F)cc32)cc1 | 3.29 |
| COc1ccc(NC(=S)N/N=C(\C)c2ccccn2)cc1 | 4.54 |

test system: MES-SA/Dx5; assay: Cytotoxicity against human MES-SA/DX5 cells transfected with mCherry fluorescent protein assessed as inhibition of cell proliferation incubated for 72 hrs by fluorescent assay; format: functional, cell-based; conditions: Homo sapiens, MES-SA/Dx5, 72 h; read-out: IC50; procedure, shortened: as §3

| SMILES | IC50 |
| --- | --- |
| COc1ccc(NC(=S)N/N=C2\C(=O)Nc3ccc(OC(F)(F)F)cc32)cc1 | 2520 nM |
| COc1cc(N/N=C(\C)c2ccccn2)ncn1 | 220 nM |
| C/C(=N\NC(=S)Nc1ccc(C)cc1)c1ccccn1 | 29 nM |
| COc1ccc(NC(=S)N/N=C(\C)c2ccccn2)cc1 | 64 nM |

same assay, conditions: Homo sapiens, MES-SA/Dx5, 72 h; read-out: pIC50 (converted)

| SMILES | IC50 |
| --- | --- |
| COc1cc(N/N=C(\C)c2ccccn2)ncn1 | 234 nM |
| C/C(=N\NC(=S)Nc1ccc(C)cc1)c1ccccn1 | 25.7 nM |
| COc1ccc(NC(=S)N/N=C(\C)c2ccccn2)cc1 | 57.5 nM |

test system: not listed separately; assay: Cytotoxicity against human A2780adr cells assessed as inhibition of cell proliferation incubated for 72 hrs by MTT assay; format: functional, cell-based; conditions: A2780 ADR, read-out: IC50; procedure, shortened: as §1

| SMILES | IC50 |
| --- | --- |
| COc1ccc(NC(=S)N/N=C2\C(=O)Nc3ccc(OC(F)(F)F)cc32)cc1 | 3770 nM |
| COc1cc(N/N=C(\C)c2ccccn2)ncn1 | 27 nM |
| C/C(=N\NC(=S)Nc1ccc(C)cc1)c1ccccn1 | 21 nM |
| COc1ccc(NC(=S)N/N=C(\C)c2ccccn2)cc1 | 31 nM |

same assay, conditions: A2780 ADR, read-out: pIC50 (converted)

| SMILES | IC50 |
| --- | --- |
| COc1ccc(NC(=S)N/N=C2\C(=O)Nc3ccc(OC(F)(F)F)cc32)cc1 | 3550 nM |
| COc1cc(N/N=C(\C)c2ccccn2)ncn1 | 25.7 nM |
| C/C(=N\NC(=S)Nc1ccc(C)cc1)c1ccccn1 | 20.4 nM |
| COc1ccc(NC(=S)N/N=C(\C)c2ccccn2)cc1 | 28.2 nM |

Source: ChEMBL document CHEMBL4715714, “Design, synthesis and biological evaluation of thiosemicarbazones, hydrazinobenzothiazoles and arylhydrazones as anticancer agents with a potential to overcome multidrug resistance” (Eur J Med Chem, 2016)
